According to ChEMBL document CHEMBL1128260, “3-deaza- and 7-deaza-5'-noraristeromycin and their antiviral properties” (1995):
Converted amounts (≈) assume the structure as drawn.

Legend:
Assay type in all cases: functional
CCRF-CEM [1] = test: The minimum inhibitory concentration required to reduce HIV-1(IIIB) virus induced cytopathicity by 50% was measured on CEM cells; conditions: Homo sapiens
Summary of the method: (§1)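 CEM cells at 250,000-300,000 cells/mL were infected with HIV-1 (IIIB) or HIV-2 (ROD) at 100 CCID50/mL. The infected suspension was added to serial compound dilutions and incubated 4 days at 37 °C. Cultures were then examined for syncytium (giant cell) formation, and the 50% inhibitory concentration was recorded.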

CCRF-CEM [2] = test: The minimum inhibitory concentration required to reduce HIV-2(ROD) virus induced cytopathicity by 50% was measured on CEM cells; conditions: Homo sapiens; summary of the method: as §1
E6SM [3] = test: Tested for concentration required to cause a microscopically detectable alteration of E6SM cell morphology; conditions: Homo sapiens; read-out: MIC50
Summary of the method: (§2)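 Confluent E6SM, HeLa, Vero or MDCK cell cultures exposed to varying test-compound concentrations and examined microscopically. The value is the concentration causing a microscopically detectable alteration of normal cell morphology.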

E6SM [4] = test: The minimum inhibitory concentration required to reduce HSV-1(KOS) virus induced cytopathicity by 50% was measured on E6SM cells; conditions: Homo sapiens
Summary of the method: (§3)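 Confluent cell monolayers in microtiter trays were inoculated with 100 CCID50 of virus and allowed 1 h adsorption, then residual virus was removed. Cultures were incubated with varying compound concentrations (400, 200, 100, ... µg/mL). Cytopathicity was scored once it was complete in the untreated infected controls. The value is the concentration reducing virus-induced cytopathicity by 50%.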

E6SM [5] = test: The minimum inhibitory concentration required to reduce HSV-2(G) virus induced cytopathicity by 50% was measured on E6SM cells; conditions: Homo sapiens; summary of the method: as §3
E6SM [6] = test: The minimum inhibitory concentration required to reduce TK HSV-1 (B2006) virus induced cytopathicity by 50% in E6SM cells; conditions: Homo sapiens; summary of the method: as §3
E6SM [7] = test: The minimum inhibitory concentration required to reduce Vaccinia virus induced cytopathicity by 50% in E6SM cells; conditions: Homo sapiens; summary of the method: as §3
E6SM [8] = test: The minimum inhibitory concentration required to reduce Vesicular Stomatitis Virus induced cytopathicity by 50% in E6SM cells; conditions: Homo sapiens; summary of the method: as §3
HEL [9] = test: Tested for the concentration required to cause a microscopically detectable alteration of HEL cell morphology; conditions: Homo sapiens; read-out: MIC50
HEL [10] = test: The minimum inhibitory concentration required to reduce CMV(AD-169) virus induced cytopathicity by 50% was measured on HEL cells; conditions: Homo sapiens; summary of the method: as §3
HEL [11] = test: The minimum inhibitory concentration required to reduce CMV(Davis) virus induced cytopathicity by 50% was measured on HEL cells; conditions: Homo sapiens; summary of the method: as §3
HEL [12] = test: The minimum inhibitory concentration required to reduce TK-VZV(YS-R) virus induced cytopathicity by 50% was measured on HEL cells; conditions: Homo sapiens; summary of the method: as §3
HEL [13] = test: The minimum inhibitory concentration required to reduce VZV(Oka) virus induced cytopathicity by 50% was measured on HEL cells; conditions: Homo sapiens; summary of the method: as §3
HEL [14] = test: The minimum inhibitory concentration required to reduce VZV(YS) virus induced cytopathicity by 50% was measured on HEL cells; conditions: Homo sapiens; summary of the method: as §3
HeLa [15] = test: The minimum inhibitory concentration required to reduce Coxsackie B4 virus induced cytopathicity by 50% in HeLa cells.; conditions: Homo sapiens; summary of the method: as §3
HeLa [16] = test: The minimum inhibitory concentration required to reduce Polio-1 virus induced cytopathicity by 50% in HeLa cells; conditions: Homo sapiens; summary of the method: as §3
[17] = test system: Respiratory syncytial virus; test: The minimum inhibitory concentration required to reduce RSV(Long) virus induced cytopathicity by 50% in HeLa cells; conditions: human respiratory syncytial virus; summary of the method: as §3
HeLa [18] = test: The minimum inhibitory concentration required to reduce Vesicular Stomatitis Virus induced cytopathicity by 50% in HeLa cells; conditions: Homo sapiens; summary of the method: as §3
MDCK [19] = test: The minimum inhibitory concentration required to reduce Influenza A virus induced cytopathicity by 50% was measured on MDCK cells; conditions: Canis lupus familiaris; summary of the method: as §3
MDCK [20] = test: The minimum inhibitory concentration required to reduce Influenza B virus induced cytopathicity by 50% was measured on MDCK cells; conditions: Canis lupus familiaris; summary of the method: as §3
MDCK [21] = test: Tested for the concentration required to cause a microscopically detectable alteration of MCDK cell morphology; conditions: Canis lupus familiaris; read-out: MIC50; summary of the method: as §2
Vero [22] = test: The minimum inhibitory concentration required to reduce Arenavirus (Junin) induced cytopathicity by 50% was measured on Vero cells; conditions: Chlorocebus sabaeus; summary of the method: as §3
Vero [23] = test: The minimum inhibitory concentration required to reduce Arenavirus (Tacaribe) induced cytopathicity by 50% was measured on Vero cells; conditions: Chlorocebus sabaeus; summary of the method: as §3
Vero [24] = test: The minimum inhibitory concentration required to reduce Parainfluenza virus type 3(ATCC VR-93) induced cytopathicity by 50% in Vero cells; conditions: Chlorocebus sabaeus; summary of the method: as §3
Vero [25] = test: The minimum inhibitory concentration required to reduce Reo-1 virus (ATCC VR-230) induced cytopathicity by 50% was measured in Vero cells; conditions: Chlorocebus sabaeus; summary of the method: as §3
Vero [26] = test: The minimum inhibitory concentration required to reduce forest virus (ATCC VR-67) induced cytopathicity by 50% in Vero cells; conditions: Chlorocebus sabaeus; summary of the method: as §3
Vero [27] = test: The minimum inhibitory concentration required to reduce Sindbis virus ([…]) induced cytopathicity by 50% in Vero cells; conditions: Chlorocebus sabaeus; summary of the method: as §3
Vero [28] = test: Tested for concentration required to cause a microscopically detectable alteration of Vero cell morphology; conditions: Chlorocebus sabaeus; read-out: MIC50; summary of the method: as §2
CCRF-CEM [29] = test: Tested for concentration required to cause a microscopically detectable alteration of CEM cell morphology; conditions: Homo sapiens
E6SM [30] = test: The minimum inhibitory concentration required to reduce TK-HSV-1(VMW 1837) virus induced cytopathicity by 50% in E6SM cells; conditions: Homo sapiens; summary of the method: as §3
HEL [31] = test: The minimum inhibitory concentration required to reduce TK-VZV(07-1) virus induced cytopathicity by 50% was measured on HEL cells; conditions: Homo sapiens; summary of the method: as §3
HeLa [32] = test: Tested for concentration required to cause a microscopically detectable alteration of HeLa cell morphology; conditions: Homo sapiens; read-out: MIC50; summary of the method: as §2

Row | Compound | minimum cytotoxic concentration (microscopic alteration of cell morphology) (E6SM [3]) [µg/mL] | MIC50 (E6SM [4]) [µg/mL] | MIC50 (E6SM [5]) [µg/mL] | MIC50 (E6SM [7]) [µg/mL] | MIC50 (E6SM [8]) [µg/mL] | Minimum cytotoxic concentration (MCC) (HEL [9]) [µg/mL] | MIC50 (HEL [10]) [µg/mL] | MIC50 (HEL [11]) [µg/mL] | MIC50 (HEL [13]) [µg/mL] | MIC50 (HEL [14]) [µg/mL] | MIC50 (HeLa [15]) [µg/mL] | MIC50 (HeLa [16]) [µg/mL] | MIC50 [17] [µg/mL] | MIC50 (HeLa [18]) [µg/mL] | MIC50 (MDCK [19]) [µg/mL] | MIC50 (MDCK [20]) [µg/mL] | Minimum cytotoxic concentration (MDCK [21]) [µg/mL] | MIC50 (Vero [22]) [µg/mL] | MIC50 (Vero [23]) [µg/mL] | MIC50 (Vero [24]) [µg/mL] | further results
1 | Nc1ncnc2c1ccn2[C@H]1C[C@@H](O)[C@H](O)[C@@H]1O | > 400 | 300 (≈ 1200 µM) | > 400 | 150 (≈ 599 µM) | 70 (≈ 280 µM) | > 200 | > 40 | > 40 | > 40 | > 40 | > 400 | > 400 | 100 (≈ 400 µM) | 300 (≈ 1200 µM) | > 200 | > 200 | > 200 | > 20 | > 20 | 100 (≈ 400 µM) | MIC50 (CCRF-CEM [1]): > 500 µg/mL; MIC50 (CCRF-CEM [2]): > 500 µg/mL; MIC50 (E6SM [6]): 300 µg/mL (≈ 1200 µM); MIC50 (HEL [12]): > 40 µg/mL; MIC50 (Vero [25]): > 200 µg/mL; MIC50 (Vero [26]): > 200 µg/mL; MIC50 (Vero [27]): > 200 µg/mL; Minimum cytotoxic concentration (Vero [28]): > 400 µg/mL; MIC50 (CCRF-CEM [29]): > 500 µg/mL; MIC50 (E6SM [30]): 300 µg/mL (≈ 1200 µM); MIC50 (HEL [31]): > 40 µg/mL; Minimum cytotoxic concentration (HeLa [32]): > 400 µg/mL
2 | Nc1nccc2c1ncn2C1CC(O)C(O)C1O (single isomer, unassigned; (-)) | > 400 | > 400 | > 400 | 0.4 (≈ 1.6 µM) | 0.7 (≈ 2.8 µM) | > 200 | > 40 | > 40 | > 40 | > 40 | > 400 | > 400 | > 150 | 2 (≈ 7.99 µM) | 150 (≈ 599 µM) | > 200 | > 200 | > 40 | > 40 | 1 (≈ 4 µM) | MIC50 (CCRF-CEM [1]): > 20 µg/mL; MIC50 (CCRF-CEM [2]): > 20 µg/mL; MIC50 (E6SM [6]): 300 µg/mL (≈ 1200 µM); MIC50 (HEL [12]): > 40 µg/mL; MIC50 (Vero [25]): 7 µg/mL (≈ 28 µM); MIC50 (Vero [26]): > 200 µg/mL; MIC50 (Vero [27]): > 200 µg/mL; Minimum cytotoxic concentration (Vero [28]): > 200 µg/mL; MIC50 (CCRF-CEM [29]): 27 µg/mL (≈ 108 µM); MIC50 (E6SM [30]): 300 µg/mL (≈ 1200 µM); MIC50 (HEL [31]): > 30 µg/mL; Minimum cytotoxic concentration (HeLa [32]): > 400 µg/mL
3 | Nc1ncnc2c1ncn2[C@@H]1C=C(CO)[C@@H](O)[C@H]1O [NEOPLANOCIN A] | 100 | 70 (≈ 266 µM) | > 100 | 0.2 (≈ 0.76 µM) | 2 (≈ 7.6 µM) | 20 | 0.6 (≈ 2.28 µM) | 0.4 (≈ 1.52 µM) | 4 (≈ 15.2 µM) | 5 (≈ 19 µM) | > 40 | > 40 | > 1.2 | 2 (≈ 7.6 µM) | 0.3 (≈ 1.14 µM) | > 4 | 4 | 1 (≈ 3.8 µM) | 1 (≈ 3.8 µM) | 0.2 (≈ 0.76 µM) | MIC50 (E6SM [6]): 20 µg/mL (≈ 76 µM); MIC50 (HEL [12]): 3 µg/mL (≈ 11.4 µM); MIC50 (Vero [25]): 0.7 µg/mL (≈ 2.66 µM); MIC50 (Vero [26]): 7 µg/mL (≈ 26.6 µM); MIC50 (Vero [27]): 2 µg/mL (≈ 7.6 µM); Minimum cytotoxic concentration (Vero [28]): 40 µg/mL; MIC50 (E6SM [30]): 70 µg/mL (≈ 266 µM); MIC50 (HEL [31]): 4 µg/mL (≈ 15.2 µM); Minimum cytotoxic concentration (HeLa [32]): 1 µg/mL
4 | Nc1ncnc2c1ncn2[C@@H]1C[C@H](O)[C@@H](O)[C@H]1O [NORARISTEROMYCIN] | > 400 | > 400 | > 400 | 0.04 (≈ 0.159 µM) | 0.1 (≈ 0.398 µM) | 50 | 0.01 (≈ 0.0398 µM) | 0.03 (≈ 0.119 µM) | > 50 | > 50 | > 400 | > 400 | > 200 | 0.2 (≈ 0.796 µM) | > 100 | > 100 | > 400 | 6 (≈ 23.9 µM) | 8 (≈ 31.8 µM) | 0.07 (≈ 0.279 µM) | MIC50 (CCRF-CEM [1]): > 0.16 µg/mL; MIC50 (CCRF-CEM [2]): > 0.16 µg/mL; MIC50 (Vero [25]): 0.7 µg/mL (≈ 2.79 µM); MIC50 (Vero [26]): > 400 µg/mL; MIC50 (Vero [27]): > 400 µg/mL; Minimum cytotoxic concentration (Vero [28]): > 400 µg/mL; MIC50 (CCRF-CEM [29]): 0.4 µg/mL (≈ 1.59 µM); Minimum cytotoxic concentration (HeLa [32]): > 400 µg/mL
